ChEMBL document CHEMBL4011642, “Potent, Selective, and Cell Active Protein Arginine Methyltransferase 5 (PRMT5) Inhibitor Developed by Structure-Based Virtual Screening and Hit Optimization” (J Med Chem, 2017)
Active and inactive are the calls of the source. The calls are words filed in the database; no cut-off is given here.

Tests used:
PRMT5/MEP50 complex [1] = target: T1, PRMT5/MEP50 complex (Homo sapiens, UniProt O14744); experiment: Inhibition of recombinant human N-terminal FLAG-tagged PRMT5 (2 to end residues) /human N-terminal His-tagged MEP50 (2 to end residues) expressed in HEK293F cells using histone H4 as substrate preincubated for 15 mins followed by substrate/S-adenosyl methionine addition measured after 60 mins by alpha LISA assay; set-up: species or system HEK293
T1 sequence (O14744 whole entry): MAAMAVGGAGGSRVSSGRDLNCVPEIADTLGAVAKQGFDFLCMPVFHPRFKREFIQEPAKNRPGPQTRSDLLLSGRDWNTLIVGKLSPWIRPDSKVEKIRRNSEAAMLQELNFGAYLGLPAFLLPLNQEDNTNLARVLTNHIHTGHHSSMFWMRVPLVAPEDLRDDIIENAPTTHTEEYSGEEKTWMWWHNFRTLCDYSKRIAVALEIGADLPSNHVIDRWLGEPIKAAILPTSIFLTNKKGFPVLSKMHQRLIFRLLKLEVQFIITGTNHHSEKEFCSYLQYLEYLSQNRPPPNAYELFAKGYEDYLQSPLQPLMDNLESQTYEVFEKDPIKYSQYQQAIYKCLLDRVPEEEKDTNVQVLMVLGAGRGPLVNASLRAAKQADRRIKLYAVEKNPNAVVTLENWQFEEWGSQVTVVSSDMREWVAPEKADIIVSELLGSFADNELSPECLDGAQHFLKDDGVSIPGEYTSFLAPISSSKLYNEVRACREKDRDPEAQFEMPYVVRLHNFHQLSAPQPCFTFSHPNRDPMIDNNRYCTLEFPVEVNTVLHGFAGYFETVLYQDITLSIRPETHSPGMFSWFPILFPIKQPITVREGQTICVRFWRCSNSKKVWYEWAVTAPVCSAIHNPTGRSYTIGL
T1 sequence (Q9BQA1 whole entry, further chain): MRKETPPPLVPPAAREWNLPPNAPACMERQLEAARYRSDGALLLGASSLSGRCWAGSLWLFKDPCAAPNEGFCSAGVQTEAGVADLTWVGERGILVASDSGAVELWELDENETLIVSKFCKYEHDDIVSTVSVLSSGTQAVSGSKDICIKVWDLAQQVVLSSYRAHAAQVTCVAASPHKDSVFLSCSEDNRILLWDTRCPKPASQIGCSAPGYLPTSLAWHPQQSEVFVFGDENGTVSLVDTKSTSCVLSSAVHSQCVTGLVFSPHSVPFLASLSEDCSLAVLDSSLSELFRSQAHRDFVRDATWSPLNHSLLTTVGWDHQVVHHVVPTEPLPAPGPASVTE

HUVEC = experiment: Cytotoxicity against human HUVEC assessed as cell growth inhibition after 8 days by Cell Titer-Glo assay; assay type: cell-based; conditions: 192 h
Method in brief: (§1)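 Normal cells (HUVEC from ATCC; RCTEC) grown in RPMI1640 with 10% FBS and 1% penicillin/streptomycin, 5% CO2, 37 °C. Seeded at 0.5–1 × 10^5 cells/well; compound (0–100 μM) added after 6 h. Cells counted and replated with fresh medium and compound every 4 days over 8 days. Viability by CellTiter-Glo luminescence; concentration–response curves fitted at each time point.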

MV4-11 [2] = experiment: Cytotoxicity against human MV411 cells assessed as cell growth inhibition after 12 days by Cell Titer-Glo assay; conditions: MV4-11, 288 h
JeKo-1 = experiment: Cytotoxicity against human JeKo1 cells assessed as cell growth inhibition after 12 days by Cell Titer-Glo assay; assay type: functional, cell-based; conditions: JeKo-1, 288 h
Method in brief: (§2)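 Cancer lines grown in RPMI1640 with 10% FBS and 1% penicillin/streptomycin, 5% CO2, 37 °C. Seeded at 0.5–1 × 10^5 cells/well; compound (0–100 μM) added after 6 h. Counted and replated at equal numbers with fresh medium and compound every 4 days, up to 12 days. Viable cells by CellTiter-Glo luminescence; concentration–response curves fitted at each time point.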

Z-138 = experiment: Cytotoxicity against human Z138 cells assessed as cell growth inhibition after 12 days by Cell Titer-Glo assay; assay type: functional, cell-based; conditions: Z-138, 288 h; method in brief: as §2
[3] = Cytotoxicity against human RCTEC assessed as cell growth inhibition after 8 days by Cell Titer-Glo assay; assay type: cell-based; conditions: 192 h; method in brief: as §1
MV4-11 [4] = experiment: Cytotoxicity against human MV411 cells assessed as cell growth inhibition after 4 days by Cell Titer-Glo assay; assay type: functional, cell-based; conditions: MV4-11, 96 h; method in brief: as §2
MV4-11 [5] = experiment: Cytotoxicity against human MV411 cells assessed as cell growth inhibition after 8 days by Cell Titer-Glo assay; assay type: functional, cell-based; conditions: MV4-11, 192 h; method in brief: as §2
[6] = target: Protein arginine N-methyltransferase 5 (Homo sapiens) (UniProt O14744); experiment: Inhibition of PRMT5 in human MV411 cells assessed as downregulation of SmD3 after 6 days by Western blot analysis; assay type: cell-based
Sequence of Protein arginine N-methyltransferase 5 (Homo sapiens) (O14744 whole entry): as the sequence (O14744 whole entry) above
Method in brief: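 MV4-11 cells treated with compound over a 0–20 μM titration for 6 days. Whole-cell lysates run on 4–12% SDS-PAGE, transferred to nitrocellulose, blocked in 5% milk. Probed overnight at 4 °C with anti-symmetric dimethylarginine (SDMA) and GAPDH antibodies, then HRP secondary. SmD3-colocalizing band assessed.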

[7] = target: T2, PRMT5/MEP50 complex (Homo sapiens) (UniProt O14744+Q9BQA1); experiment: (§3) Competitive inhibition of recombinant human N-terminal FLAG-tagged PRMT5 (2 to end residues) /human N-terminal His-tagged MEP50 (2 to end residues) expressed in HEK293F cells using peptide substrate preincubated for 15 mins followed by substrate/[3H]-SAM addition measured after 60 mins under varying concentration of SAM; assay type: cell-based
Method in brief: (§4)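 Mechanism study in modified Tris buffer. PRMT5/MEP50 preincubated 15 min at RT with serially diluted compound (1% DMSO final), then peptide added and reaction started with [3H]-SAM. For the SAM study, [3H]-SAM was set at 7 concentrations with fixed peptide. For the peptide study, peptide was set at 7 concentrations with fixed SAM. Run 60 min at RT, stopped with cold SAM, Flashplate capture, MicroBeta counting.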

[8] = target: T2, PRMT5/MEP50 complex (Homo sapiens); experiment: as §3, with “Non-competitive inhibition” for “Competitive inhibition”, “of peptide” for “of SAM”; assay type: cell-based; method in brief: as §4
KOPN-8 = experiment: Cytotoxicity against human KOPN8 cells assessed as cell growth inhibition after 12 days by Cell Titer-Glo assay; conditions: KOPN-8, 288 h
PRMT5/MEP50 complex [9] = target: T1, PRMT5/MEP50 complex; experiment: Inhibition of recombinant human N-terminal FLAG-tagged PRMT5 (2 to end residues)/human N-terminal His-tagged MEP50 (2 to end residues) expressed in HEK293F cells using histone H4 as substrate in presence of [3H]-SAM after 60 mins by chemiluminescent assay; assay type: cell-based, HEK293; conditions: in the assay text read “radioactive methylation assay” for “chemiluminescent assay”
Method in brief: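 PRMT5/MEP50 complex in modified Tris buffer with 3-fold diluted compound (1% DMSO final) preincubated 15 min at RT. Substrate added and reaction started with [3H]-SAM; 60 min at RT, stopped with cold SAM. Transferred to Flashplate, washed, counted on MicroBeta.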

[10] = target: T2, PRMT5/MEP50 complex (Homo sapiens); experiment: as §3, with “of peptide” for “of SAM”; assay type: cell-based; method in brief: as §4
[11] = target: T2, PRMT5/MEP50 complex (Homo sapiens); experiment: as §3, with “Uncompetitive” for “Competitive”; assay type: cell-based; method in brief: as §4

Row | IC50 (PRMT5/MEP50 complex [1]) [µM] | Structure (SMILES) | also measured
1 | 2.9 | COc1ccc2[nH]c(SCC(=O)Nc3ccccc3C(C)=O)nc2c1 | –
2 | > 100 | COC(=O)c1ccc(NC(=O)CSc2nc3cc(OC)ccc3[nH]2)cc1 | –
3 | 52 | COC(=O)c1cccc(NC(=O)CSc2nc3cc(OC)ccc3[nH]2)c1 | –
4 | 0.33 | COC(=O)c1ccccc1NC(=O)CSc1nc2cc(N(C)C)ccc2[nH]1 | –
5 | 27 | COc1ccc(C(=O)NC2C=NCS2)c(OC)c1 (stereo not drawn) | –
6 | 1.9 | CCOC(=O)c1ccccc1NC(=O)CSc1nc2cc(OC)ccc2[nH]1 | –
7 | 0.53 | CCCOc1ccc2[nH]c(SCC(=O)Nc3ccccc3C(=O)OC)nc2c1 | –
8 | > 200 | COc1ccc2[nH]c(SCC(=O)Nc3ccccc3C(=O)N(C)C)nc2c1 | –
9 | > 100 | COC(=O)c1ccccc1NC(=O)CSc1nc2c(OC)cccc2[nH]1 | –
10 | 27 | Clc1ccc(CNCC2CCNCC2)cc1Cl | –
11 | 40 | COC(=O)c1ccccc1NC(=O)CSc1nc2cc(N)ccc2[nH]1 | –
12 | > 200 | CNC(=O)c1ccccc1NC(=O)CSc1nc2cc(OC)ccc2[nH]1 | –
13 | 2.8 | COC(=O)c1ccccc1NC(=O)CSc1nc2cc(OC(C)C)ccc2[nH]1 | –
14 | 23 | O=C(/C=C/c1ccc(-c2ccccc2[N+](=O)[O-])o1)c1ccccc1 | IC50 (PRMT5/MEP50 complex [9]): 169 µM
15 | 1.6 | CNc1ccc2[nH]c(SCC(=O)Nc3ccccc3C(=O)OC)nc2c1 | –
16 | 87 | COC(=O)c1ccccc1NC(=O)CSc1nc2ccncc2[nH]1 | –
17 | 8.1 | COC(=O)c1ccccc1NC(=O)CSc1nc2ccccc2[nH]1 | IC50 (PRMT5/MEP50 complex [9]): 24 µM

The next lines start with the compound.

Row | Structure (SMILES) | IC50 (PRMT5/MEP50 complex [1]) [µM] | also measured
18 | COc1ccc2[nH]c(SCC(=O)Nc3ccccc3C)nc2c1 | > 200 | –
19 | COc1ccc2[nH]c(SCC(=O)Nc3ccccc3)nc2c1 | 33 | –
20 | COC(=O)c1ccccc1NC(=O)CSc1nc2cc([N+](=O)[O-])ccc2[nH]1 | 0.83 | –
21 | COC(=O)c1ccccc1NC(=O)CSc1nc2cc(Br)ccc2[nH]1 | 0.34 | –
22 | COc1ccc2[nH]c(SCC(=O)Nc3ccccc3N(C)C)nc2c1 | 25 | –
23 | COC(=O)c1ccccc1NC(=O)CSc1nc2cc(Cl)ccc2[nH]1 | 0.5 | –
24 | COC(=O)c1ccccc1NC(=O)CSc1nc2cc(F)ccc2[nH]1 | 3.3 | –
25 | COC(=O)c1ccccc1NC(=O)CSc1nc2cc(OC)ccc2[nH]1 | – | Activity (HUVEC): Non-Toxic; EC50 (MV4-11 [2]): 6.53 µM; EC50 (JeKo-1): 15 to 70 µM; EC50 (Z-138): 15 to 70 µM; Activity [3]: Non-Toxic; EC50 (MV4-11 [4]): 80.7 µM; EC50 (MV4-11 [5]): 25.7 µM; inhibition [6]: Dose-dependent effect; inhibition [7]: Active; inhibition [8]: Active; EC50 (KOPN-8): 15 to 70 µM
26 | CCOc1ccc2[nH]c(SCC(=O)Nc3ccccc3C(=O)OC)nc2c1 | 0.35 | –
27 | COC(=O)c1ccncc1NC(=O)CSc1nc2cc(OC)ccc2[nH]1 | 2.4 | –
28 | COC(=O)c1ccccc1NC(=O)CSc1nc2nc(OC)ccc2[nH]1 | 8.4 | –
29 | COc1ccc2[nH]c(SCC(=O)Nc3ccccc3Cl)nc2c1 | 47 | –
30 | COC(=O)c1ccccc1NC(=O)CSc1nc2c(C)cccc2[nH]1 | > 100 | –
31 | COC(=O)c1ccccc1NC(=O)CSc1nc2cc(C)ccc2[nH]1 | 1.4 | –
32 | OCCNCc1c(OCc2ccccc2F)ccc2ccccc12 | 18 | IC50 (PRMT5/MEP50 complex [9]): 172 µM
33 | O=C(NC[C@H](O)CN1CCc2ccccc2C1)c1cc(NC2COC2)ncn1 | – | inhibition [10]: Active; inhibition [11]: Active
34 | COc1ccc2[nH]c(SCC(=O)Nc3ccccc3C(=O)O)nc2c1 | > 100 | –
35 | COC(=O)c1ccccc1NC(=O)CSc1nc2cc(O)ccc2[nH]1 | > 100 | –
36 | Cc1ccc(OCc2nnc3sc(-c4cccnc4)nn23)cc1 | 26 | IC50 (PRMT5/MEP50 complex [9]): > 200 µM
37 | COC(=O)c1ccccc1NC(=O)CSc1nc2c(Cl)cccc2[nH]1 | > 100 | –
38 | COc1ccc2[nH]c(SCC(=O)Nc3ccccc3OC)nc2c1 | 19 | –
